Publication PMC4264455 (British Journal of Cancer, 2014)
“Also recorded” adds a separate entry of the source.

Tests used:
[1] = test system: patients with refractory solid tumors; settings: ref Mahadevan et al, 2011, cited from earlier work
[2] = test system: advanced solid malignancies or non-Hodgkin's lymphoma; assay: Anti-tumour activity; assay type: in vivo, human
Method in brief: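 Test compound given as a 1-h IV infusion on days 1, 4, 8 and 11 every 3 weeks, at 14.4–32.4 mg m−2. Radiological assessment was done after every two cycles. Response was graded by RECIST version 1.1. Treatment continued until progression, unacceptable toxicity or consent withdrawal.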

[3] = test system: human cancer cell lines; settings: in vitro studies; ref Squires et al, 2010; cited from earlier work
[4] = test system: patients with advanced refractory solid tumours or non-Hodgkin's lymphoma; assay: Phase I dose escalation: safety, tolerability, DLT and adverse events; assay type: in vivo, human
[5] = five consecutive days every 3 weeks
[6] = 19 patients evaluable for efficacy

## O=C(NC1CCNCC1)c1n[nH]cc1NC(=O)c1c(Cl)cccc1Cl [AT7519, N-(4-piperidinyl)-4-(2,6-dichlorobenzoylamino)-1H-pyrazole-3-carboxamide]
[1]; [5]
  dose at which one patient death from QTc prolongation was reported: 34 mg m^−2 per day
  minimal effective biological dose: 28.8 mg m^−2 per day
[1]; × 5 days
  dose at which dose-limiting toxicity (DLT) was initially seen: 14.4 mg m^−2 per day
[2]; [6]
  complete or partial response: no complete or partial response; also recorded: no partial response
  patients with progressive disease as best response: nine
[2]; one patient with metastatic rectal cancer, 10 cycles
  duration of durable stable disease in one patient: 11.1 months
[2]; ten patients with stable disease
  median duration of stable disease: 3.3 months
[3]
  concentrations at which anti-cancer activities were observed: above 100 ng ml^−1
[4]; 14.4 mg m^−2 (n=5)
  ALP elevation: No. of patients with AEs of any grade: 3 No. of patients
  AST elevation: No. of patients with AEs of any grade: 2 No. of patients
  Anaemia: No. of patients with AEs of any grade: 5 No. of patients
  Anorexia: No. of patients with AEs of any grade: 0 No. of patients
  Creatinine elevation: No. of patients with AEs of any grade: 1 No. of patients
  Diarrhoea: No. of patients with AEs of any grade: 0 No. of patients
  Fatigue: No. of patients with AEs of any grade: 0 No. of patients
  Hyperglycaemia (random): No. of patients with AEs of any grade: 0 No. of patients
  Infection without neutropenia: No. of patients with AEs of any grade: 0 No. of patients
  Lymphopenia: No. of patients with AEs of any grade: 4 No. of patients
  Mucositis: No. of patients with AEs of any grade: 0 No. of patients
  Nausea: No. of patients with AEs of any grade: 1 No. of patients
  Neutropenia: No. of patients with AEs of any grade: 0 No. of patients
  Thrombocytopenia: No. of patients with AEs of any grade: 0 No. of patients
  Vomiting: No. of patients with AEs of any grade: 1 No. of patients
[4]; 21.6 mg m^−2 (n=7)
  ALP elevation: No. of patients with AEs of any grade: 5 No. of patients
  AST elevation: No. of patients with AEs of any grade: 2 No. of patients
  Anaemia: No. of patients with AEs of any grade: 6 No. of patients
  Anorexia: No. of patients with AEs of any grade: 1 No. of patients
  Creatinine elevation: No. of patients with AEs of any grade: 1 No. of patients
  Diarrhoea: No. of patients with AEs of any grade: 2 No. of patients
  Fatigue: No. of patients with AEs of any grade: 4 No. of patients
  Hyperglycaemia (random): No. of patients with AEs of any grade: 1 No. of patients
  Infection without neutropenia: No. of patients with AEs of any grade: 1 No. of patients
  Lymphopenia: No. of patients with AEs of any grade: 5 No. of patients
  Mucositis: No. of patients with AEs of any grade: 3 No. of patients
  Nausea: No. of patients with AEs of any grade: 2 No. of patients
  Neutropenia: No. of patients with AEs of any grade: 0 No. of patients
  Thrombocytopenia: No. of patients with AEs of any grade: 1 No. of patients
  Vomiting: No. of patients with AEs of any grade: 1 No. of patients
[4]; 27.0 mg m^−2 (n=15)
  ALP elevation: No. of patients with AEs of any grade: 7 No. of patients
  AST elevation: No. of patients with AEs of any grade: 9 No. of patients
  Anaemia: No. of patients with AEs of any grade: 12 No. of patients
  Anorexia: No. of patients with AEs of any grade: 2 No. of patients
  Creatinine elevation: No. of patients with AEs of any grade: 1 No. of patients
  Diarrhoea: No. of patients with AEs of any grade: 3 No. of patients
  Fatigue: No. of patients with AEs of any grade: 10 No. of patients
  Hyperglycaemia (random): No. of patients with AEs of any grade: 9 No. of patients
  Infection without neutropenia: No. of patients with AEs of any grade: 3 No. of patients
  Lymphopenia: No. of patients with AEs of any grade: 13 No. of patients
  Mucositis: No. of patients with AEs of any grade: 11 No. of patients
  Nausea: No. of patients with AEs of any grade: 6 No. of patients
  Neutropenia: No. of patients with AEs of any grade: 4 No. of patients
  Thrombocytopenia: No. of patients with AEs of any grade: 6 No. of patients
  Vomiting: No. of patients with AEs of any grade: 4 No. of patients
[4]; 32.4 mg m^−2 (n=5)
  ALP elevation: No. of patients with AEs of any grade: 5 No. of patients
  AST elevation: No. of patients with AEs of any grade: 3 No. of patients
  Anaemia: No. of patients with AEs of any grade: 5 No. of patients
  Anorexia: No. of patients with AEs of any grade: 1 No. of patients
  Creatinine elevation: No. of patients with AEs of any grade: 2 No. of patients
  Diarrhoea: No. of patients with AEs of any grade: 0 No. of patients
  Fatigue: No. of patients with AEs of any grade: 3 No. of patients
